Converted amounts (≈) assume the structure as drawn.
How the values were obtained:
[1] = Aqueous solubility in pH 7.4 buffer; assay type: physicochemical
Procedure, shortened: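 Solubility measured in pH 7.4 buffer.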

Toll-like receptor 7 [2] = molecular target: T1, Toll-like receptor 7 (Homo sapiens, UniProt Q9NYK1); test: Agonist activity at human TLR7 expressed in HEK293 cells by NFkappaB SEAP reporter gene assay; assay type: cell-based
T1 sequence (Q9NYK1 whole entry): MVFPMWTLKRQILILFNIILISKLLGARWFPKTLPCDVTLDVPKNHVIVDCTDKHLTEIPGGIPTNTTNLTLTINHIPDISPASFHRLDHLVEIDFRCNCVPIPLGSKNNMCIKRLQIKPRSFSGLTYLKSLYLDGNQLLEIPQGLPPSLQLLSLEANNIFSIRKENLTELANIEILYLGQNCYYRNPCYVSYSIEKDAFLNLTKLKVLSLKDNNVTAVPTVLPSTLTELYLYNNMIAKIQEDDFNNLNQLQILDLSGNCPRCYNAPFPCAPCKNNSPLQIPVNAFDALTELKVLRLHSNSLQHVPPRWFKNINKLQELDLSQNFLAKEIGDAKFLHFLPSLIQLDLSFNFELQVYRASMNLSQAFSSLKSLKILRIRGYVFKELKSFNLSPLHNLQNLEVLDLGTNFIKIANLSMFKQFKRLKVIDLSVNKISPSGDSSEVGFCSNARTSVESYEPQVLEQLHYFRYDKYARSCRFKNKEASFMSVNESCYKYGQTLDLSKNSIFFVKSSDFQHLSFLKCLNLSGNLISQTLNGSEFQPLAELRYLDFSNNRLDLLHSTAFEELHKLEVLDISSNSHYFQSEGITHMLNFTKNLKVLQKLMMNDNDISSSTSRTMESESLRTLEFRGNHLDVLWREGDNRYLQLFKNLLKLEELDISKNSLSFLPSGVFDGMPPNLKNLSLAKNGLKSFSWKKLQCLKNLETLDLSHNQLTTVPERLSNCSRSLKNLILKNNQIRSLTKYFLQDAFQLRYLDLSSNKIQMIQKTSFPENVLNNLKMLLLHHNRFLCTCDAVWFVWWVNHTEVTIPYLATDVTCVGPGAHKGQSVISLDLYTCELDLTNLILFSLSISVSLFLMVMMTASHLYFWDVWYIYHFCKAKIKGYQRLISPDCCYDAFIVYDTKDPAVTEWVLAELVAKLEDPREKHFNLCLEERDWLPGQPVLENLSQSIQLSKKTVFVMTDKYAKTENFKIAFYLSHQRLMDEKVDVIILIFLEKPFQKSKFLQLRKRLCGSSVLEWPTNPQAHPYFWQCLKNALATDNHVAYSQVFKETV
Procedure, shortened: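 HEK293 cells stably transfected with human TLR7 plus an NF-κB-driven SEAP reporter. EC50 taken from reporter read-out, given as the mean of two independent experiments.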

[3] = molecular target: T2, Toll-like receptor 7 (Homo sapiens) (UniProt Q9NYK1); test: Potency index, ratio of EC50 of 852A to EC50 of test compound for human TLR7 expressed in HEK293 cells by NFkappaB SEAP reporter gene assay; assay type: cell-based
T2 sequence (whole entry): T1 sequence (Q9NYK1 whole entry)

[4] = Potency index, ratio of antitumor activity of 852A to test compound against mouse HM1 cells xenografted in B6C3F1 mouse; assay type: functional
[5] = Antitumor activity against mouse HM1 cells xenografted in B6C3F1 mouse assessed as inhibition of lung metastasis at 0.1 mg/kg, iv administered biweekly starting on day 1 post tumor xenografting measured on day 35 post tumor xenografting; assay type: functional; conditions: in the assay text read “starting on day 11 post” for “starting on day 1 post”
Procedure, shortened: (§1)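 HM-1 ovarian cancer cells injected subcutaneously into B6C3F1 mice on day 0. Primary tumor surgically removed under isoflurane on day 10. Compound given intravenously twice weekly from day 11. Lung metastases counted on day 35 and expressed as % inhibition. Six mice per group, mean ± SD. Significance versus vehicle by Wilcoxon test.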

[6] = Half life in Balb/c mouse at 1 mg/kg, iv; assay type: ADME, organism-based; design: dose 1 mg/kg, route intravenous; conditions: in vivo
Procedure, shortened: (§2)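 Female Balb/c mice dosed intravenously at 1 mg/kg. Vdss and T1/2 calculated from this PK study.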

Mus musculus [7] = test: Increase in IFN level in Balb/c mouse plasma at 1 mg/kg, iv measured after 6 hrs post dose by L929 cells and VSV based bioassay; assay type: functional
Procedure, shortened: (§3)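 Female Balb/c mice were given a single intravenous dose of test compound. Plasma interferon was sampled 6 h post dose and quantified by a bioassay using L929 cells challenged with vesicular stomatitis virus, with values reported in IU/mL.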

Toll-like receptor 7 [8] = molecular target: T3, Toll-like receptor 7 (Mus musculus, UniProt P58681); test: Agonist activity at mouse TLR7
T3 sequence (P58681 whole entry): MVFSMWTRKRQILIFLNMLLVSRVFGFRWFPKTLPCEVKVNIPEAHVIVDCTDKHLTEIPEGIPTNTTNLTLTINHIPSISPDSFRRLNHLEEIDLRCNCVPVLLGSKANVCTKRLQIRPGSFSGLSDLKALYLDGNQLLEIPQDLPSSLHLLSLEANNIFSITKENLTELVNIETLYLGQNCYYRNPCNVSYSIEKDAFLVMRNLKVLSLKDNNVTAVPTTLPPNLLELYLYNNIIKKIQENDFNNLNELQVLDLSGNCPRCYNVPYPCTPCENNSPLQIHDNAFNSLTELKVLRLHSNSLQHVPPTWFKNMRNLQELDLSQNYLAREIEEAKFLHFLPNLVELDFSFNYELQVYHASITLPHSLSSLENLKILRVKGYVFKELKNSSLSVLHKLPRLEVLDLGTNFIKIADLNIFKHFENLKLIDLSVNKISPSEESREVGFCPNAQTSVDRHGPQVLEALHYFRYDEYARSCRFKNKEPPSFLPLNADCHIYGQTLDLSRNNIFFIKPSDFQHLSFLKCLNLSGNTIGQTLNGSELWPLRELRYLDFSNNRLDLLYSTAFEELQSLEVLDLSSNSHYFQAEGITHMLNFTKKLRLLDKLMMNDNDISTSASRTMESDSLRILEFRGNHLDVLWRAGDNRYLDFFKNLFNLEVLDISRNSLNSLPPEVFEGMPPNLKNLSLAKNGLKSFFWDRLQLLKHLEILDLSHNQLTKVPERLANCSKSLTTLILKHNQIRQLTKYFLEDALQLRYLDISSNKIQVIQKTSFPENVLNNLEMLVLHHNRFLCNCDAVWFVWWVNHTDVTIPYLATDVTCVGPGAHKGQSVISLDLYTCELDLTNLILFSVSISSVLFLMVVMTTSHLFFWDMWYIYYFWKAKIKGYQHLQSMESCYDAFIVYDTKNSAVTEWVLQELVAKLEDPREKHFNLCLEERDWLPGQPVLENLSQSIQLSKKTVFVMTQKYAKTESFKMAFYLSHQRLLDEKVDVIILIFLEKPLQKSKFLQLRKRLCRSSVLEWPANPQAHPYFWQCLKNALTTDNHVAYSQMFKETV

[9] = Volume of distribution at steady state in Balb/c mouse at 1 mg/kg, iv; assay type: ADME, organism-based; design: dose 1 mg/kg, route intravenous; conditions: in vivo, read-out: Vdss; procedure, shortened: as §2
[10] = Antitumor activity against mouse HM1 cells xenografted in B6C3F1 mouse assessed as inhibition of lung metastasis at 1 mg/kg, iv administered biweekly starting on day 11 post tumor xenografting measured on day 35 post tumor xenografting
[11] = Antitumor activity against mouse HM1 cells xenografted in B6C3F1 mouse assessed as inhibition of lung metastasis at 10 mg/kg, iv administered biweekly starting on day 1 post tumor xenografting measured on day 35 post tumor xenografting; assay type: functional; conditions: in the assay text read “starting on day 11 post” for “starting on day 1 post”; procedure, shortened: as §1
[12] = Antitumor activity against mouse HM1 cells xenografted in B6C3F1 mouse assessed as inhibition of lung metastasis at 1 mg/kg, iv administered biweekly starting on day 1 post tumor xenografting measured on day 35 post tumor xenografting; assay type: functional; conditions: in the assay text read “starting on day 11 post” for “starting on day 1 post”; procedure, shortened: as §1
Mus musculus [13] = test: Increase in IFN level in Balb/c mouse plasma at 10 mg/kg, iv measured after 6 hrs post dose by L929 cells and VSV based bioassay; assay type: functional; procedure, shortened: as §3

SMILES	solubility [1] [µg/mL]	EC50 (Toll-like receptor 7 [2]) [nM]	other results
CCCCNc1nc(N)c2[nH]c(=O)n(Cc3ccc(OCCCN(C)C)nc3)c2n1	288 (≈ 695 µM)		
CCCCNc1nc(N)c2[nH]c(=O)n(Cc3ccc(N4CCN(C)CC4)nc3)c2n1	7 (≈ 17 µM)	5.4	
CCCCNc1nc(N)c2nc(O)n(Cc3ccc(OC)nc3)c2n1	< 1	28.1	
CCCCNc1nc(N)c2[nH]c(=O)n(Cc3ccc(OCCNC)nc3)c2n1		166	
CCCCNc1nc(N)c2[nH]c(=O)n(Cc3ccc(OCCN4CCOCC4)nc3)c2n1	34 (≈ 76.8 µM)	50.2	
CCCCNc1nc(N)c2[nH]c(=O)n(Cc3ccc(CN4CCOCC4)cc3)c2n1	8 (≈ 19.4 µM)	58	
CCCCNc1nc(N)c2[nH]c(=O)n(Cc3ccc(CN4CCCCC4)cc3)c2n1	19 (≈ 46.4 µM)	7.6	
CCCCNc1nc(N)c2[nH]c(=O)n(Cc3ccc(N4CCC(N(C)C)C4)nc3)c2n1 (configuration not stated)	53 (≈ 125 µM)	7.4	
CCCCNc1nc(N)c2[nH]c(=O)n(Cc3ccc(N4CCNCC4)nc3)c2n1	63 (≈ 158 µM)	48.5	
CCCCNc1nc(N)c2[nH]c(=O)n(Cc3ccc(OCCN(C)C)nc3)c2n1	372 (≈ 929 µM)	7.2	Ratio EC50 [3]: 370; Ratio [4]: >100; inhibition in vivo at 0.1 mg/kg [5]: 78%; half-life [6]: 1.3 h; Activity (Mus musculus [7]): 840 IU/ml; EC50 (Toll-like receptor 7 [8]): 4.6 nM; Vd [9]: 6.6 L/kg; inhibition in vivo at 1 mg/kg [10]: 100%
CCCCNc1nc(N)c2nc(O)n(Cc3ccc(C)cc3)c2n1	< 1	166	
CCc1nc2c(N)nc3ccccc3c2n1CCCCNS(C)(=O)=O [CPG-52852]		2660	inhibition in vivo at 10 mg/kg [11]: 55%; inhibition in vivo at 1 mg/kg [12]: 6%; Activity (Mus musculus [13]): 19 IU/ml; EC50 (Toll-like receptor 7 [8]): 6220 nM
CCCCNc1nc(N)c2nc(O)n(Cc3ccc(C)nc3)c2n1	< 1	32	
CCCCNc1nc(N)c2[nH]c(=O)n(Cc3cccc(CN4CCCCC4)c3)c2n1		30.1	
CCCCNc1nc(N)c2[nH]c(=O)n(Cc3ccc(OCCCCN(C)C)nc3)c2n1	350 (≈ 817 µM)	15.2	
CCCCNc1nc(N)c2[nH]c(=O)n(Cc3ccc(CN(C)C)cc3)c2n1	98 (≈ 265 µM)	9.3	
CCCCNc1nc(N)c2[nH]c(=O)n(Cc3ccc(N(C)CCCN(C)C)nc3)c2n1	725 (≈ 1700 µM)	72.8	
CCCCNc1nc(N)c2[nH]c(=O)n(Cc3ccc(CN4CCN(C)CC4)cc3)c2n1	108 (≈ 254 µM)	7	
CCCCNc1nc(N)c2[nH]c(=O)n(Cc3cccc(CN4CCN(C)CC4)c3)c2n1		130	
CCCCNc1nc(N)c2[nH]c(=O)n(Cc3ccc(N4CCC(N(C)C)CC4)nc3)c2n1	71 (≈ 162 µM)	9.4	

Source: ChEMBL document CHEMBL2311334, “Synthesis and evaluation of 8-oxoadenine derivatives as potent Toll-like receptor 7 agonists with high water solubility” (Bioorg Med Chem Lett, 2013)
